Molecules are shown by their SMILES. Counter-ions that a name gives are not always drawn. The source made the active and inactive calls. The rule behind the calls is not given here.

Activity and inhibition data for four molecules are collected here from ChEMBL document CHEMBL1144523, “Synthetic cryptolepine inhibits DNA binding of NF-kappaB” (Bioorg Med Chem, 2007).

Data set [1] relates to RAW. In words: Inhibition of DNA binding of NF-kappaB in LPS-stimulated mouse RAW 264.7 cells administered at 5 uM […] by EMSA. Type of data set: cell-based. A digest of the protocol:
(§1)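 RAW 264.7 cells were pretreated with compound for 30 min, then stimulated with LPS (100 ng/ml in methods) for 60 min. Nuclear extracts were made by hypotonic HEPES swelling with NP-40, then hypertonic 0.4 M NaCl extraction. Equal nuclear protein was incubated with labelled NF-κB probe for 30 min at room temperature, resolved on a 4.5% native gel and imaged by phosphorimager.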

Data set [2] relates to RAW. In words: Effect on IkappaB phosphorylation in LPS-stimulated mouse RAW 264.7 cells […]. Type of data set: cell-based.
The next data set relates to HEK293. In words: Inhibition of NF-kappaB-mediated gene transcription in HEK293 cells by luciferase reporter gene assay. Conditions: Homo sapiens. The class given is cell-based. A digest of the protocol:
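HEK293 cells were transfected with pNF-κB-luc by Ca²⁺-phosphate, reseeded at 15,000 cells/well and grown for 16 h. They were pretreated with compound for 30 min, then stimulated with TNF-α 1 ng/ml for 6 h. Lysates were assayed for luciferase by luminometer. Data are means ± SD of at least four experiments in triplicate, ANOVA/Dunnett.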
Background: Reporter assays use an easily measured gene product as a stand-in for the process of interest.

Data set [3] concerns the target Transcription factor p65 (Mus musculus) (UniProt Q04207). In words: Inhibition of […]/NFkappaB nuclear translocation in LPS-stimulated mouse RAW 264.7 cells administered at 10 uM for 30 mins after LPS challenge. The class given is cell-based. The method in brief:
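RAW 264.7 cells were grown on gelatine-coated coverslips and preincubated with 10 µM compound for 30 min, then given LPS for 30 min. Cells were fixed in 2% formalin, permeabilized with 0.2% Triton X-100 and blocked in 5% BSA. They were stained with anti-p65 (1:50, 2 h, room temperature) plus FITC secondary (1 h) and imaged by confocal microscopy at 488 nm excitation.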

The subject of data set [4] is RAW. As to the kind of experiment: Inhibition of DNA binding of NF-kappaB in LPS-stimulated mouse RAW 264.7 cells administered at 10 uM […] by EMSA. Type of data set: cell-based. A digest of the protocol:
as §1

In data set [5] the test system is RAW. As to the kind of experiment: Inhibition of DNA binding of NF-kappaB isolated from LPS-stimulated mouse RAW 264.7 cells administered at 250 uM after 30 mins by EMSA. Type of data set: cell-free. A digest of the protocol:
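Nuclei from LPS-stimulated RAW 264.7 macrophages served as the source of active NF-κB. Equal amounts of nuclear protein were incubated with compound for 30 min, with or without 2 mM DTT. Radiolabelled NF-κB consensus probe was then added for 30 min at room temperature. Complexes were resolved on a 4.5% native gel and imaged by phosphorimager.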
On the technique in general: A gel shift assay detects complexes by their altered migration in electrophoresis.

The test system of data set [6] is RAW. As to the kind of experiment: Effect on IkappaB degradation in LPS-stimulated mouse RAW 264.7 cells administered at 10 uM for 30 mins […]. The class given is functional, cell-based. The method in brief: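 RAW 264.7 cells were pretreated with 10 µM compound for 30 min, then stimulated with LPS for the indicated times. Cells were lysed in SDS buffer, run on 10–12% gels and blotted to PVDF. Blots were probed for phospho-IκB, IκB after stripping, and tubulin, with ECL detection. Densitometric p-IκB/IκB ratios are given as fold of unstimulated control; three independent experiments, means ± SD.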

For data set [7], the system named is RAW. As to the kind of experiment: Inhibition of LPS-stimulated nitric oxide production in mouse RAW 264.7 cells at 10 uM after 20 hrs relative to control. Type of data set: functional. A digest of the protocol: (§2)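 RAW 264.7 cells were seeded in 96-well plates and cultured for 2 days. Compound was added, then LPS immediately after, for 20 h. Nitrite in the supernatant was measured by Griess reaction (sulfanilamide plus N-(1-naphthyl)ethylenediamine) at 550 nm against a 620 nm reference, quantified from a sodium nitrite standard curve. Runs were in triplicate; data are means ± SD of six independent experiments, ANOVA/Dunnett.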

The subject of data set [8] is RAW. As to the kind of experiment: Inhibition of LPS-stimulated nitric oxide production in mouse RAW 264.7 cells at 5 uM after 20 hrs relative to control. The class given is functional. A digest of the protocol:
as §2

Data set [9] can be described thus: Cytotoxicity against mouse RAW 264.7 cells. The class given is cell-based. The method in brief: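 RAW 264.7 cells (DMEM, 10% heat-inactivated FBS, passages 5–20) were first run through the 20 h LPS nitrite assay. Attached cells were then stained with 0.5% Crystal Violet in 20% methanol. Bound dye was dissolved in 50% 1 M sodium citrate/50% ethanol and absorbance read at 540 nm.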

Chain of Transcription factor p65 (Mus musculus) (Q04207 whole entry): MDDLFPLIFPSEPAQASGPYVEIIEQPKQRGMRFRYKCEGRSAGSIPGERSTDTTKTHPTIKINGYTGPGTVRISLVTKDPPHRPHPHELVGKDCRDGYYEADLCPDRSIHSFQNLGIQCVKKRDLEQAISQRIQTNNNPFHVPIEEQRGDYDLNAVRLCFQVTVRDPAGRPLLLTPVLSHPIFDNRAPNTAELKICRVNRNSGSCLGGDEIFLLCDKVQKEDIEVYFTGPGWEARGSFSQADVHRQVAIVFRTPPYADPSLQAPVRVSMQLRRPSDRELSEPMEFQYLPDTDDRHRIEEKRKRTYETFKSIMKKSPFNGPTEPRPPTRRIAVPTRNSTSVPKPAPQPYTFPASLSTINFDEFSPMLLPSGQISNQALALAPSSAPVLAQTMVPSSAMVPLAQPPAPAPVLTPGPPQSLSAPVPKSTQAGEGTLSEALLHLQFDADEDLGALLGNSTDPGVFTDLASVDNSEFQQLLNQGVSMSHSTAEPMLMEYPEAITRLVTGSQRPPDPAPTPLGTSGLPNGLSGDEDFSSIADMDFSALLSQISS

Turning to `C[n+]1c2ccccc2cc2[n-]c3ccccc3c21`, the outcome in the data set on RAW [1], in the data set with RAW [4] and in the data set with RAW [5] was Active. Further, the result (with RAW [2]; in [3]; in the data set with RAW [6]) was inactive. Also, the Activity entry in the data set on HEK293 was “Dose-dependent effect”.

The term inhibition denotes the drop in the measured response relative to a control, in per cent. For `C[n+]1c2ccccc2cc2[n-]c3ccccc3c21` [CRYPTOLEPINE HYDROCHLORIDE], the inhibition at 10 µM with RAW [7] was 50%. Also, in the data set on RAW [8], testing at 5 µM gave an inhibition of 30%.

Turning to `C[n+]1c2ccccc2cc2[n-]c3ccccc3c21` [CRYPTOLEPINE], the result in [9] was Active.

`C=C1C(=O)O[C@@H]2C3O[C@]3(C)CC/C=C(\C)CC[C@@H]12` (some centres not stated): the result (in the data set with RAW [1]; in [3]) was Active.
